Data set [1] has as its system Mus musculus. In words: Efficacy in serum sICAM-1 at 30 mg/kg of oral dosing in an inhaled allergen-induced cell influx in mice. It is filed as functional. Summed up: (§1)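 Mouse inhaled-allergen model. Compounds or vehicle (0.2% methylcellulose) given orally 18 h and 1 h before the first of two allergen inhalations. Lungs lavaged 24-27 h after the first inhalation. Read-outs were lavage cell count (no./µL), neutrophil and eosinophil percentages, and soluble ICAM-1 in serum and BAL 24 h after antigen. Values are mean ± SE.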

Data set [2] relates to Mus musculus. Kind of data set: % Efficacy in eosinophils at 30 mg/kg of oral dosing in an inhaled allergen-induced cell influx in mice. The data set is classed as functional, Eosinophil. Summed up: as §1
Data set [3] concerns Mus musculus. Kind of data set: % Efficacy in neutrophils at 30 mg/kg of oral dosing in an inhaled allergen-induced cell influx in mice. It is filed as functional. Summed up:
as §1

For data set [4], the system named is Mus musculus. In words: Efficacy in lBAL sICAM-1 at 30 mg/kg of oral dosing in an inhaled allergen-induced cell influx in mice. The data set is classed as functional. Summed up:
as §1

Data set [5] concerns Mus musculus. In words: Efficacy in lavage cells at 30 mg/kg of oral dosing in an inhaled allergen-induced cell influx in mice. The data set is classed as functional. Summed up:
as §1

Data set [6] can be described thus: Toxicity in HUVEC cell lysates. The settings on record: human. It is filed as cell-based, Lysate.
The target of data set [7] is T1, Intercellular adhesion molecule 1 (Homo sapiens, UniProt P05362). Kind of data set: In vitro inhibitory potency compared to TNF-alpha induced Intercellular adhesion molecule-1 in human endothelial cells (ELISA assay). It is filed as cell-based, Endothelial cell. Summed up:
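Primary HUVECs seeded at 5 × 10^4 cells/mL in EBM/2% FBS with supplements. After 24 h of compound at 37 °C, TNFα was added to 5 ng/mL final for 6 h at 37 °C. Cell-surface ICAM-1 was detected with a mouse monoclonal antibody, then HRP anti-mouse IgG and OPD, with absorbance at 490 nm. Triplicate determinations.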
(In an ELISA, binding on a coated surface is turned into a signal by an enzyme label.)

Data set [8] concerns the target T1, Intercellular adhesion molecule 1. In words: Inhibition of intercellular adhesion molecule-1 (ICAM1) in human endothelial cells. It is filed as cell-based, Endothelial cell. Summed up:
(§2)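 Whole-cell ELISA on primary HUVECs plated at 5 × 10^4 cells/mL in EBM/2% FBS with growth supplements. Compound preincubated 24 h at 37 °C, then inducer added (TNFα at 5 ng/mL final, or IL-1β or PMA in its place) for 6 h at 37 °C. Mouse monoclonal anti-E-selectin, anti-ICAM-1 or anti-VCAM-1 was applied overnight at 4 °C, then HRP anti-mouse IgG. Detection with OPD, A490. Triplicate assays.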

Data set [9] has the same target. In words: In vitro inhibitory potency compared to PMA induced Intercellular adhesion molecule-1 in human endothelial cells (ELISA assay). The data set is classed as cell-based, Endothelial cell. Summed up: as §2
The target in data set [10] is T2, E-selectin (Homo sapiens) (UniProt P16581).
T2 sequence (whole entry): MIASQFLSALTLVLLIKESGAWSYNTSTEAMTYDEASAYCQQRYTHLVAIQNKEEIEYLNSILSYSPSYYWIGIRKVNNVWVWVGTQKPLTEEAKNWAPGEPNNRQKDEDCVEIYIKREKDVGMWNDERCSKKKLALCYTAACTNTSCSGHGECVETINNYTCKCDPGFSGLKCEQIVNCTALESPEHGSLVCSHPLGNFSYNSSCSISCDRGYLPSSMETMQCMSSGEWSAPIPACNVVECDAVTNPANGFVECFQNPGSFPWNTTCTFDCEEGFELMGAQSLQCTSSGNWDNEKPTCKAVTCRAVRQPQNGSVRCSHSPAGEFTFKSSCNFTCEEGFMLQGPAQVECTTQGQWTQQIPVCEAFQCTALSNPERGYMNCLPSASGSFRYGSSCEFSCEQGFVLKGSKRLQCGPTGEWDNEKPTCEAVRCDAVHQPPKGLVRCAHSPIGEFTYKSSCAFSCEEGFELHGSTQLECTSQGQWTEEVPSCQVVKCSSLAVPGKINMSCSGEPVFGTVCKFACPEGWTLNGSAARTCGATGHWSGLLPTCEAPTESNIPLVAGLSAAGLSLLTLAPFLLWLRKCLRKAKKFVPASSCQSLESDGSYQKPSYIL
Kind of data set: In vitro inhibitory potency compared to PMA induced Selectin E expression in human endothelial cells (ELISA assay) at 1 uM. It is filed as cell-based. As to conditions: Endothelial cell. Summed up: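 HUVEC whole-cell ELISA with PMA substituted for TNFα as inducer. Compound preincubated 24 h at 37 °C, then 6 h induction at 37 °C. E-selectin detected with mouse monoclonal antibody and HRP anti-mouse IgG, OPD development, A490. Value given as percent inhibition at a single concentration of 1 µM.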

Data set [11] deals with T3, E-selectin (Homo sapiens, UniProt P16581).
T3 sequence (P16581 whole entry): T2 sequence (whole entry)
Kind of data set: Inhibition of selectin E in human endothelial cells. The data set is classed as cell-based, Endothelial cell. Summed up:
as §2

Data set [12] has as its target T3, E-selectin. Kind of data set: In vitro inhibitory potency compared to IL1-beta induced Selectin E in human endothelial cells (ELISA assay). It is filed as cell-based, Endothelial cell. Summed up:
as §2

Data set [13] has as its target T3, E-selectin. Kind of data set: In vitro inhibitory potency compared to TNF-alpha induced Selectin E expression in human endothelial cells (ELISA assay). It is filed as cell-based, Endothelial cell. Summed up:
as §2

The subject of data set [14] is Mus musculus. In words: Efficacy in serum sICAM-1 at 30 mg/kg of oral dosing in an inhaled allergen-induced cell influx in 6 mice. It is filed as functional. Summed up:
as §1

Data set [15] relates to Mus musculus. Kind of data set: Efficacy in serum sICAM-1 at 3 mg/kg of oral dosing in an inhaled allergen-induced cell influx in 7 mice. It is filed as functional. Summed up:
as §1

Data set [16] concerns Mus musculus. In words: % Efficacy in eosinophils at 0.3 mg/kg of oral dosing in an inhaled allergen-induced cell influx in 7 mice. The data set is classed as functional, Eosinophil. Summed up:
as §1

Data set [17] concerns Mus musculus. In words: % Efficacy in eosinophils at 30 mg/kg of oral dosing in an inhaled allergen-induced cell influx in 6 mice. The data set is classed as functional, Eosinophil. Summed up:
as §1

Data set [18] deals with Mus musculus. Kind of data set: % Efficacy in eosinophils at 3 mg/kg of oral dosing in an inhaled allergen-induced cell influx in 7 mice. The data set is classed as functional, Eosinophil. Summed up: as §1
Data set [19] has as its system Mus musculus. In words: % Efficacy in neutrophils at 0.3 mg/kg of oral dosing in an inhaled allergen-induced cell influx in 7 mice. The data set is classed as functional. Summed up:
as §1

Data set [20] concerns Mus musculus. Kind of data set: % Efficacy in neutrophils at 30 mg/kg of oral dosing in an inhaled allergen-induced cell influx in 6 mice. It is filed as functional. Summed up: as §1
Data set [21] relates to Mus musculus. In words: % Efficacy in neutrophils at 3 mg/kg of oral dosing in an inhaled allergen-induced cell influx in 7 mice. It is filed as functional. Summed up: as §1
Data set [22] concerns Mus musculus. In words: Efficacy in lBAL sICAM-1 at 0.3 mg/kg of oral dosing in an inhaled allergen-induced cell influx in 7 mice. The data set is classed as functional. Summed up: as §1
The subject of data set [23] is Mus musculus. In words: Efficacy in lBAL sICAM-1 at 30 mg/kg of oral dosing in an inhaled allergen-induced cell influx in 6 mice. The data set is classed as functional. Summed up: as §1
For data set [24], the system named is Mus musculus. In words: Efficacy in lBAL sICAM-1 at 3 mg/kg of oral dosing in an inhaled allergen-induced cell influx in 7 mice. It is filed as functional. Summed up:
as §1

The test system of data set [25] is Mus musculus. In words: Efficacy in lavage cells at 0.3 mg/kg of oral dosing in an inhaled allergen-induced cell influx in 7 mice. The data set is classed as functional. Summed up:
as §1

Data set [26] has as its system Mus musculus. In words: Efficacy in lavage cells at 3 mg/kg of oral dosing in an inhaled allergen-induced cell influx in 7 mice. The data set is classed as functional. Summed up:
as §1

The test system of data set [27] is Mus musculus. Kind of data set: Efficacy in serum sICAM-1 at 0.3 mg/kg of oral dosing in an inhaled allergen-induced cell influx in 7 mice. It is filed as functional. Summed up:
as §1

Data set [28] in a line: Solubility in pH 7.4 buffer. It is filed as physicochemical.
The target in data set [29] is T1, Intercellular adhesion molecule 1. In words: In vitro inhibitory potency compared to IL1-beta induced Intercellular adhesion molecule-1 in human endothelial cells (ELISA assay). It is filed as cell-based, Endothelial cell. Summed up:
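Primary HUVECs seeded at 5 × 10^4 cells/mL in EBM/2% FBS with EGF, bovine brain extract and gentamicin. Compound added next day for 24 h at 37 °C, then inducer (IL-1β or PMA, level not stated) for 6 h at 37 °C. Whole-cell ELISA used mouse monoclonal anti-ICAM-1 or anti-VCAM-1, HRP donkey anti-mouse IgG and OPD, read at 490 nm. Run in triplicate.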

In brackets after ≈: the same amount, converted by molar mass. Several values for one entry are separate records, joined by “and”; a condition that tells them apart may be missing. Equal entries are not always repeated. A value given as a limit tells only on which side of the number the result lay.

For orientation: IC50 means the concentration that inhibits the measured activity by half. A low value points to higher potency. Broadly, the inhibition is the drop in the measured response relative to a control, in per cent. Read a high inhibition as a strong effect. What is called solubility is the dissolved amount per volume that the medium holds. A higher solubility goes with a readily soluble substance.

T1 sequence (P05362 whole entry): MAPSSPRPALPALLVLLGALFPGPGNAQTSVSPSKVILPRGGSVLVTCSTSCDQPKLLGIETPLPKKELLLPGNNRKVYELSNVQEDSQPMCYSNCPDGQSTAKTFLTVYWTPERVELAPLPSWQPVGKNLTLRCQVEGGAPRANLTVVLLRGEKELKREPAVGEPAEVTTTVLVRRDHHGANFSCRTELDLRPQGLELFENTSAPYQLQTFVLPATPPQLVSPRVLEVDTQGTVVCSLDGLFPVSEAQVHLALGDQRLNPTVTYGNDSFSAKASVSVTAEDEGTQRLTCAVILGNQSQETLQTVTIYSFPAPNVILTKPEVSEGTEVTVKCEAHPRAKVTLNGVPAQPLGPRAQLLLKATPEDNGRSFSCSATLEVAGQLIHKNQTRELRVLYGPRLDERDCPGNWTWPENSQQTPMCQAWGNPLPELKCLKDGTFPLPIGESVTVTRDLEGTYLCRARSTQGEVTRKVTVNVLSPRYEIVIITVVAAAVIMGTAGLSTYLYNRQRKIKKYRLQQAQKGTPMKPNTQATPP

Turning to `CNC(=O)c1cc2c(Oc3ccc(C(F)(F)F)cc3)cncc2s1`, the Efficacy with Mus musculus [1] was 19.6 µg/mL; in the data set on Mus musculus [2] it was 10%; in the data set on Mus musculus [3], 48%; in the data set on Mus musculus [4], 1.89 µg/mL; in the data set on Mus musculus [5], 107 number ul-1.

`NC(=O)c1cc2c(Oc3ccc(Br)cc3)cncc2s1`: the IC50 in [6] is over 100000 nM; in data set [7], 3 nM; in data set [8], 5 nM; in data set [9] it was 6 nM; against E-selectin [11], 4 nM; on E-selectin [12], 6 nM. The IC50 was 4 nM at E-selectin [13] and 3 nM in [29]. The inhibition in data set [10] worked out at 48%. Besides, the Efficacy in the data set on Mus musculus [14] is 18.8 µg/mL and 18.5 µg/mL; in the data set with Mus musculus [15], 21.3 µg/mL; with Mus musculus [16] it was 19%; in the data set on Mus musculus [17] it was 8% and 9%; in the data set with Mus musculus [18], 14%; in the data set on Mus musculus [19], 44%. The Efficacy in the data set with Mus musculus [20] was 38% and 57%; in the data set on Mus musculus [21], 60%; in the data set with Mus musculus [22], 2.67 µg/mL; in the data set on Mus musculus [23], 1.74 µg/mL and 1.99 µg/mL; in the data set on Mus musculus [24], 2.68 µg/mL; with Mus musculus [25], 282 number ul-1. Further, the results for the Efficacy in the data set with Mus musculus [26] and with Mus musculus [27] were 319 number ul-1 and 20.7 µg/mL, respectively. The compound also showed a solubility in data set [28] of 0.46 µg/mL (≈ 1.32 µM).

Source of the values: ChEMBL document CHEMBL1134459 (J Med Chem, 2001).
